Each structure is given as a SMILES string. pIC50, pKi: −log10 of the molar value.

In data set [1] the target is T1, Cruzipain (Trypanosoma cruzi, UniProt P25779). The experiment in a line: Inhibition of Trypanosoma cruzi cruzaine expressed in Escherichia coli SG13009 using Z-FR-AMC as substrate after 5 mins.
Data set [2] addresses Cruzipain (Trypanosoma cruzi) (UniProt P25779). The experiment in a line: Inhibition of Trypanosoma cruzi cruzaine expressed in Escherichia coli SG13009 using Z-FR-AMC as substrate at 100 uM after 5 mins.
The test system of data set [3] is Trypanosoma cruzi. The experiment in a line: Antitrypanosomal activity against amastigote stage of lacZ expressing Trypanosoma cruzi Tulahuen after 72 hrs. Format: functional, organism-based. The method in brief:
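Human fibroblasts seeded 2×10^3/well in RPMI 1640 without phenol red, overnight; β-galactosidase-expressing trypomastigotes added 1.0×10^4/well. After 24 h, compounds (DMSO stocks diluted in medium) added in serial dilutions 300 to 0.4 μM, triplicate; 72 h incubation. CPRG with Nonidet P-40 (0.1% final) added, absorbance 570 nm; IC50 from curve fitting; benznidazole positive, untreated negative controls; ≥3 experiments.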

For data set [4], the target named is T1, Cruzipain. Nature of the data set: Competitive inhibition of Trypanosoma cruzi cruzaine expressed in Escherichia coli SG13009 using Z-FR-AMC as substrate by Lineweaver-Burk plot analysis. Put shortly: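 Mechanism study: eight Z-FR-AMC concentrations crossed with four inhibitor concentrations, each in triplicate, with 1.5 nM cruzain in 0.1 M sodium acetate pH 5.5, 5 mM DTT, 0.01% Triton X-100; 5 min initial rates; kinetic parameters obtained with an enzyme kinetics module.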

Data set [5] concerns Mus musculus. The experiment in a line: Acute toxicity in BALB/c mouse at 20, 30, 50 and 50 mg/kg, ip administered at 0, 2, 4, 6 hrs respectively and measured after 24 hrs post last dose. Format: organism-based. Further details: dose 50 mg/kg, route intraperitoneal. Conditions: in vivo.
In data set [6] the test system is Mus musculus. The experiment in a line: Acute toxicity in BALB/c mouse at 20, 30, 50 and 50 mg/kg, ip administered at 0, 2, 4, 6 hrs respectively and measured after last dose. The format is organism-based. Further details: dose 50 mg/kg, route intraperitoneal. Conditions: in vivo. The method in brief:
(§1)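 One female BALB/c mouse (18–20 g) per compound. Stock diluted to 5 mg/mL in sterile distilled water, given ip as cumulative doses over 6 h (20, 30, 50, 50 mg/kg at 0, 2, 4, 6 h; total 150 mg/kg). Mice observed 48 h for acute toxicity signs (chill, thirst) or death, then euthanized.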

For data set [7], the system named is Mus musculus. The experiment in a line: Acute toxicity in BALB/c mouse assessed as mortality incidence at 20, 30, 50 and 50 mg/kg, ip administered at 0, 2, 4, 6 hrs respectively and measured after 48 hrs post last dose. The note with it: in vivo. Format: organism-based. Further details: dose 50 mg/kg, route intraperitoneal. The method in brief:
as §1

Data set [8] has as its system Trypanosoma cruzi. Nature of the data set: Ratio of benznidazole IC50 to compound IC50 for amastigote stage of lacZ expressing Trypanosoma cruzi Tulahuen. Format: functional. The method in brief:
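Human fibroblasts (2×10^3/well) were seeded overnight in phenol-red-free RPMI 1640, then infected with β-galactosidase-expressing Tulahuen trypomastigotes (1.0×10^4/well). After 24 h, compounds (DMSO stocks) were added as serial dilutions from 300 to 0.4 μM, each in triplicate. After 72 h, CPRG with 0.1% Nonidet P-40 was added and A570 read. Benznidazole was run alongside as standard. IC50s are means of ≥3 experiments.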

T1 sequence (P25779 whole entry): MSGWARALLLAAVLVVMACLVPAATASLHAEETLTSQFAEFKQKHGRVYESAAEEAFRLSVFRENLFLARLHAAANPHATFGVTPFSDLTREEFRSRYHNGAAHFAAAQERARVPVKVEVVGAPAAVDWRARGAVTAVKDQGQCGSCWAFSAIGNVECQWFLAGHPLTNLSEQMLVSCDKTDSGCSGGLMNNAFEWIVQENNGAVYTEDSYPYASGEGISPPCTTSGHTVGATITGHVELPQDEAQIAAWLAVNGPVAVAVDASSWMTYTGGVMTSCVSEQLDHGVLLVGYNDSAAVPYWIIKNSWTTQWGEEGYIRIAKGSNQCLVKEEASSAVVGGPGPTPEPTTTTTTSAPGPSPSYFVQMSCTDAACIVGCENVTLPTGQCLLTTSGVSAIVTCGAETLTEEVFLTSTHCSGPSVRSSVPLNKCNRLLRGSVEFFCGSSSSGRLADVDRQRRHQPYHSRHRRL
Cruzipain (Trypanosoma cruzi), sequence (P25779 123-467 limits assumed): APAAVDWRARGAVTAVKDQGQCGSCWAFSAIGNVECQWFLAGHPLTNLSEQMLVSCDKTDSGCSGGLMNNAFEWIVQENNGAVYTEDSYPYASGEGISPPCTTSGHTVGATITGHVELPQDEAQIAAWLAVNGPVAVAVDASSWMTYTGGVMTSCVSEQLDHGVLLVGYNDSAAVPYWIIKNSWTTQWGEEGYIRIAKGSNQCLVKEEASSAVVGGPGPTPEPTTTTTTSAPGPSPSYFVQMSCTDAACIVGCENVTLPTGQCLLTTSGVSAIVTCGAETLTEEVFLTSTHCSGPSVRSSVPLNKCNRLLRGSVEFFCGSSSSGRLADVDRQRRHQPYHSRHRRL

The term pIC50 denotes the negative decadic logarithm of the IC50, by convention in mol/L. What is called inhibition is how much of the control response was suppressed. Lower therefore signals little suppression. `Cc1ccc2[nH]c(CCNC(=O)COc3ccc4ccccc4c3Br)nc2c1` showed a negative-log IC50 (pIC50) against Cruzipain [1] of 6.21. In data set [2], this compound yielded an inhibition of 97%.
With `O=C(COc1ccccc1[N+](=O)[O-])NCCc1nc2ccccc2[nH]1`, the pIC50 was 4.88 against Cruzipain [1] and 5.10 with Trypanosoma cruzi [3]. In data set [2], the inhibition was found to be 93%.
Compound `Cc1ccccc1OCC(=O)NCCN1CCCCC1` came in with an inhibition in data set [2] of 3%.
Consider `O=C(COc1ccc2ccccc2c1CO)NCCc1nc2ccccc2[nH]1`, for which, at Cruzipain [1], the pIC50 was 4.90. The inhibition in data set [2] turned out to be 80%.
As to `O=C(COc1ccc2ccccc2c1)NCCc1nc2ccccc2o1`, the inhibition in data set [2] was 22%.
The pKi is the negative decadic logarithm of the Ki, by convention in mol/L. Lower therefore signals a high Ki. `O=C(COc1ccc2ccccc2c1Br)NCCc1nc2ccccc2[nH]1`: the values for the negative-log IC50 (pIC50) at Cruzipain [1] and in the data set with Trypanosoma cruzi [3] were 6.68 and 4.79, respectively. For the same compound, the inhibition in data set [2] is 92%. Further, the negative logarithm of the Ki (pKi) at Cruzipain [4] is 7.09.
Regarding `O=C(CCOc1ccccc1)NCCc1nc2ccccc2[nH]1`, the inhibition in data set [2] worked out at 25%.
`Cc1ccccc1OCC(=O)NCCc1nc2ccccc2[nH]1`: the figures for the pIC50 at Cruzipain [1] and in the data set on Trypanosoma cruzi [3] were 5.39 and 5.55, respectively. The Activity entry in the data set with Mus musculus [5] is “Non-toxic”; in the data set on Mus musculus [6] it was “Toxic”; in the data set on Mus musculus [7], “Non-toxic”. In data set [2], this compound came in with an inhibition of 88%.
For the compound `Cc1ccccc1OCC(=O)NCCC(=O)Nc1ccccc1`, the inhibition in data set [2] was 4%.
The same measure, in the same setting: next, `Cc1ccccc1OCC(=O)NCCC(=O)NCc1ccccc1`: 8%.
Still for that read-out and setting: the figure for `CC(=O)n1c(CCNC(=O)COc2ccccc2[N+](=O)[O-])nc2ccccc21` is 47%; for `O=C(CCc1ccccc1Br)NCCN1CCCCC1` it is 7%.
Still for that read-out and setting: next, `Cc1ccccc1OCCNCCc1nc2ccccc2[nH]1`: 8%; `O=C(COc1ccc2ccccc2c1)NCCC(=O)Nc1ccccc1O`: 14%.
Take `O=C(COc1ccc(Br)cc1)NCCc1nc2ccccc2[nH]1`: the figures for the negative logarithm of the IC50 (pIC50) against Cruzipain [1] and in the data set with Trypanosoma cruzi [3] were 5.57 and 5.17, respectively. The Activity result with Mus musculus [5] is given as “Non-toxic”; in the data set on Mus musculus [6] it was “Toxic”; with Mus musculus [7], “Non-toxic”. The compound also yielded an inhibition in data set [2] of 96%.
Regarding `O=C(CSc1ccccc1)NCCc1nc2ccccc2[nH]1`, the negative logarithm of the IC50 (pIC50) against Cruzipain [1] is 4.42; with Trypanosoma cruzi [3] it was under 4.00. The results for the Activity result in the data set with Mus musculus [5], in the data set on Mus musculus [6] and in the data set with Mus musculus [7] were “Non-toxic”, “Toxic” and “Non-toxic”, respectively. For the same compound, in data set [2], the inhibition turned out to be 66%.
In the case of `O=C(COc1ccc2ccccc2c1)NCCc1nc2ccccc2[nH]1`, the pIC50 against Cruzipain [1] is 5.52; in the data set on Trypanosoma cruzi [3], 4.34. This compound showed an inhibition in data set [2] of 90%.
With `O=C(COc1ccccc1I)NCCc1nc2ccccc2[nH]1`, the negative-log IC50 (pIC50) at Cruzipain [1] is 5.80; with Trypanosoma cruzi [3], under 4.00. For the same compound, the Activity entry is “Non-toxic” in the data set on Mus musculus [5], “Toxic” with Mus musculus [6] and “Toxic” with Mus musculus [7]. In addition, the inhibition in data set [2] is 96%.
Compound `Cc1ccccc1OCC(=O)NCCc1nc2ccccc2o1` showed an inhibition in data set [2] of 33%. In the data set with Trypanosoma cruzi [3], this compound showed a pIC50 of 5.54.
Compound `O=C(COc1ccccc1)NCCc1nc2ccccc2[nH]1` gave an inhibition in data set [2] of 88%.
The same measure, in the same setting: next, `Cc1ccccc1OCC(=O)NCCc1c[nH]c2ccccc12`: 5%.
For the compound `C=CCCn1c(CCNC(=O)COc2ccccc2Cl)nc2ccccc21`, the pIC50 was 4.62 against Cruzipain [1] and 4.95 with Trypanosoma cruzi [3]. In data set [2], the inhibition was determined as 89%.
Compound `CC(=O)Nc1ccccc1OCC(=O)NCCc1nc2ccccc2[nH]1` registered an inhibition in data set [2] of 25%.
On the same count and under the same terms, the figure for `O=C(COc1ccccc1Cl)NCCc1cnc[nH]1` is 14%; for `Cc1cc(C)c(C#N)c(SCCNC(=O)COc2ccccc2C)n1` it is 13%; for `O=C(COc1ccc2ccccc2c1)NCCc1cnc[nH]1` it is 7%.
`Cc1ccccc1OCC(=O)NCCC(=O)O` displayed an inhibition in data set [2] of 8%.
Take `O=C(COc1ccccc1F)NCCc1nc2ccccc2[nH]1`: the negative logarithm of the IC50 (pIC50) is 5.28 against Cruzipain [1] and under 4.00 in the data set with Trypanosoma cruzi [3]. In addition, the figures for the Activity result with Mus musculus [5], in the data set on Mus musculus [6] and in the data set with Mus musculus [7] were “Non-toxic”, “Toxic” and “Non-toxic”, respectively. The same compound yielded an inhibition in data set [2] of 92%.
Turning to `Cc1ccccc1OCC(=O)NCCC(=O)Nc1ccccc1O`, the inhibition in data set [2] worked out at 2%.
In the data set on Trypanosoma cruzi [3], `O=C(Cn1ccnc1[N+](=O)[O-])NCc1ccccc1` [BENZNIDAZOLE] gave a pIC50 of 5.32.
With `O=C(COc1ccc2ccccc2c1O)NCCc1nc2ccccc2[nH]1`, the pIC50 against Cruzipain [1] is 5.09. Further, in data set [2], the inhibition is 51%.
`O=C(COc1cccc2ccccc12)NCCc1nc2ccccc2[nH]1`: the figures for the negative-log IC50 (pIC50) on Cruzipain [1] and in the data set on Trypanosoma cruzi [3] were 5.28 and under 4.00, respectively. In addition, the inhibition in data set [2] worked out at 84%.
For the compound `COc1ccc2[nH]c(CCNC(=O)COc3ccc4ccccc4c3Br)nc2c1`, at Cruzipain [1], the pIC50 is 6.27. In addition, the inhibition in data set [2] is 93%.
`O=C(COc1ccccc1Cl)NCCc1nc2ccccc2[nH]1`: the pIC50 was 5.52 against Cruzipain [1] and under 4.00 in the data set on Trypanosoma cruzi [3]. The inhibition in data set [2] is 92%.
For the compound `N#Cc1ccccc1OCC(=O)NCCc1nc2ccccc2[nH]1`, the negative-log IC50 (pIC50) against Cruzipain [1] was 4.19; with Trypanosoma cruzi [3], 5.19. For the same compound, the Activity result with Mus musculus [5] was “Non-toxic”; in the data set with Mus musculus [6], “Toxic”; in the data set on Mus musculus [7] it was “Non-toxic”. Further, the inhibition in data set [2] was 81%.
Consider `O=C(COc1ccc2ccccc2c1Br)NCCc1c[nH]c2ccccc12`, for which, in data set [2], the inhibition was found to be 2%.
Take `O=C(COc1cccc(Br)c1)NCCc1nc2ccccc2[nH]1`: the negative logarithm of the IC50 (pIC50) is 6.10 at Cruzipain [1] and under 4.00 with Trypanosoma cruzi [3]. For the same compound, the Activity entry is “Non-toxic” in the data set on Mus musculus [5], “Toxic” in the data set with Mus musculus [6] and “Non-toxic” in the data set with Mus musculus [7]. The compound further registered an inhibition in data set [2] of 96%.
As for `Nc1ccccc1OCC(=O)NCCc1nc2ccccc2[nH]1`, in data set [2], the inhibition amounted to 43%.
`O=C(COc1ccc2ccccc2c1Br)NCCc1nc2cc(Cl)ccc2[nH]1`: the pIC50 against Cruzipain [1] was 6.22. Besides, the inhibition in data set [2] was found to be 90%.
For `O=C(COc1ccccc1Br)NCCc1nc2ccccc2[nH]1`, the negative-log IC50 (pIC50) was 6.10 at Cruzipain [1] and 5.80 in the data set with Trypanosoma cruzi [3]. Moreover, the inhibition in data set [2] is 89%. Besides, the “Ratio IC50” value in the data set with Trypanosoma cruzi [8] worked out at 3.
`O=Cc1c(OCC(=O)NCCc2nc3ccccc3[nH]2)ccc2ccccc12`: the pIC50 against Cruzipain [1] is 4.87. Further, the inhibition in data set [2] turned out to be 80%.
For the compound `O=C(CCc1ccccc1Br)NCCc1nc2ccccc2[nH]1`, the pIC50 was 4.11 against Cruzipain [1] and 4.46 with Trypanosoma cruzi [3]. The compound also returned an inhibition in data set [2] of 51%.
Turning to `Nc1ccccc1NC(=O)CCNC(=O)COc1ccccc1[N+](=O)[O-]`, in data set [2], the inhibition came out at 4%.
Consider `O=C(COc1ccccc1Br)NCCN1CCCCC1`, for which, in data set [2], the inhibition worked out at 1%.
On to `CC(=O)n1c(CCNC(=O)COc2ccc(Br)cc2)nc2ccccc21`, for which the negative-log IC50 (pIC50) at Cruzipain [1] is 5.00; in the data set with Trypanosoma cruzi [3] it was 5.28. In data set [2], this compound came in with an inhibition of 84%.

The record behind these values is ChEMBL document CHEMBL3232808, “Synthesis, biological evaluation, and structure-activity relationships of potent noncovalent and nonpeptidic cruzain inhibitors as anti-Trypanosoma cruzi agents” (J Med Chem, 2014).
